Screens (PubChem BioAssay)
MrgX1 allo act – positive allosteric modulators of MrgX1, primary screen, HEK293 cells, Fluo-4 calcium flux; 0.63% of 310,000 active; AID 588675, 2011; FDSS; stronger effect = higher value; B-score at 10 µM;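 active = plate-corrected calcium response at least 3 library SD above typical, normal starting fluorescence, not activating the receptor alone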;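 also: compound read alongside a low EC10 to EC30 dose of BAM8-22 agonist; peak minus trough fluorescence over baseline measured at the second addition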
RGS4 pot – RGS4 potentiators or activators, primary screen, cell-based, HEK293 M3R inducible RGS4, calcium flux. carbachol calcium flux Fluo4; stronger effect = lower value. 0.92% of 310,000 active. AID 463111, 2010. B-score at 10 µM;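 active = B-score of the integrated calcium signal more than 4 SD below the library mean, with starting fluorescence not abnormally high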;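 also: negative B-score means reduced calcium response which marks RGS4 activation or potentiation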
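Reagent: ECmax carbachol challenge; Test system: M3R-expressing HEK293 line, RGS4 induced by doxycycline; Schedule: overnight RGS4 induction, 30 min dye load 37 °C, 20 min compound RT; Detection: calcium dye Fluo4 fluorescence; Read-out: Agonist-evoked peak-minus-minimum fluorescence over baseline, integrated ratio, B score.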
MrgX1 ag – agonists of human MrgX1 receptor, primary screen, HEK293 cells, Fluo-4 calcium flux; Mas-related G-protein coupled receptor member X1 (Homo sapiens), Q96LB2; Fluo-4 calcium fluorescence, agonist mode; stronger effect = higher value; B-score at 10 µM; 0.44% of 310,000 active; AID 588627, 2011;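 active = calcium response B-score plate-corrected fluorescence ratio at least 3 library SD, with starting fluorescence B-score inside 5 SD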
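times = overnight plating, then 30 min 37 °C plus 30 min room-temperature dye loading | assay system = stable human MrgX1 HEK293 cell line | input = fifteen thousand cells per well | signal = kinetic calcium dye fluorescence, Fluo-4 NW | dosing = compound delivered in addition one of three | read-out = B-scored fluorescence response ratio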
RGS4 inh – RGS4 inhibitors, primary screen, cell-based, HEK293 M3R inducible RGS4, calcium flux; 0.45% of 310,000 active; Regulator of G-protein signaling 4 (Homo sapiens), P49798; B-score at 10 µM; Fluo-4 calcium flux; stronger effect = higher value; triggered by carbachol at its EC20; AID 463165, 2010;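 active = B-score, a plate-corrected calcium signal, over three deviations above library mean, with baseline fluorescence within five deviations of library mean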;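 also: RGS4 expression induced by doxycycline in cells with stable M3 receptor; B-score is computed from the integrated fluorescence ratio over baseline after carbachol; higher B-score means a larger calcium signal and so more RGS4 inhibition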
Target sequence (P49798 whole entry, looked up): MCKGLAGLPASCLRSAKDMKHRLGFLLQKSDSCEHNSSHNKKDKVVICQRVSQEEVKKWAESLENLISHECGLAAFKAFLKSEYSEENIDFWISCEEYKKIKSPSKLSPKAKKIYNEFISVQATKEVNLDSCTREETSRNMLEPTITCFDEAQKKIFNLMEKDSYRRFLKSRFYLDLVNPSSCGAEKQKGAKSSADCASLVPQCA
MrgX1 antag – antagonists of human MrgX1 receptor, primary screen, HEK293 cells, Fluo-4 calcium flux | Mas-related G-protein coupled receptor member X1 (Homo sapiens), Q96LB2 | BAM8-22 antagonism; stronger effect = lower value | B-score at 10 µM | 1.3% of 310,000 active;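 active = calcium-response B-score plate-corrected more than 3 library SD below zero, starting fluorescence within 5 deviations, no agonist response on first addition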;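 also: peak minus trough fluorescence over baseline after final BAM8-22 challenge near maximal dose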
* = called active by the depositor; i = inactive; . = not tested or not shown. This is a sample that favours compounds with a hit; in the whole collection about 3.5% have one here.

SMILES	MrgX1 allo act	RGS4 pot	MrgX1 ag	RGS4 inh	MrgX1 antag
COc1ccc(-c2csc(NC(=O)c3ccc(OCC(=O)N4CCOCC4)c(OC)c3)n2)cc1	i	i	i	i	-5.1*
On1nnc2ccccc21	i	i	i	i	i
CN(C)c1cc(Nc2ccc(O)cc2)c([N+](=O)[O-])c2nonc12	i	i	i	i	i
COc1ccc(CN(CCC(c2ccccc2)c2ccco2)C(=O)c2ccco2)cc1 (configuration not stated)	i	-8.2*	i	i	i
Cc1ccc2c(C(=O)CCl)c(C)[nH]c2c1	8.2*	i	i	i	i
CCOc1ccccc1NC(=O)CCS(=O)(=O)c1ccc(Br)cc1	i	i	i	i	i
C=CCc1ccccc1OCC(=O)NNC(=S)NCc1ccccc1	i	-7*	i	i	i
C/C(=N/OC(=O)c1c(-c2ccccc2Cl)noc1C)c1cnccn1	i	-9.8*	i	i	i
Cc1noc(C)c1S(=O)(=O)N1CCCC1C(=O)O (configuration not stated)	i	i	i	i	i
COc1ccc(NC(=O)CNC(=O)Cc2cccc3ccccc23)c(OC)c1	i	i	i	i	i
COc1nc(N(c2ccccc2)c2ccccc2)nc(-n2ccnc2)n1	12*	i	i	i	i
O=C(CN1C(=O)/C(=C\c2ccc(F)cc2)Oc2ccccc21)NCc1ccco1	i	i	i	i	i
CCOc1ccc(C(=O)NCCCN(CC)CC)cc1	i	i	i	i	-5.4*
Cc1ccc(-c2nnn(CC(=O)N(c3cccc(F)c3)C(C(=O)NC3CCCC3)c3ccco3)n2)o1 (configuration not stated)	i	i	i	i	-6.6*
CCN1CC=C2C(C#N)=C(N)C(C#N)(C#N)C(c3cc(Cl)ccc3Cl)C2C1 (configuration not stated)	i	i	i	i	i
C=CC#CC1(O)CC(C)N(C)CC1C (configuration not stated)	i	i	i	i	i
Cc1ccc(S(=O)(=O)c2cn(Cc3ccc(F)cc3)c3cc4c(cc3c2=O)OCO4)cc1	i	i	i	i	-4.6*
COc1cc(/C=C2\SC(=Nc3ccc(Cl)c(C(=O)O)c3)NC2=O)c(Br)c(Br)c1O	i	i	i	i	i
CCC(C)c1ccc(OCc2ccc(C(=O)OC)o2)cc1 (configuration not stated)	i	i	i	i	i
Cc1nc2c(C(=O)N3CCN(C)CC3)cnn2c(C)c1Cc1ccc(Cl)cc1	i	i	i	i	i
COc1ccccc1/C=C/C(=O)OCC(=O)NNC(=O)c1ccccc1	i	i	i	i	-5.2*
C#CCOCCOCCOCCNc1nc(N2CCN(C(=O)CCCCCCCCCCNC(=O)[C@H](CCCCN)n3cc(C)nn3)CC2)nc(N2CCN(C(=O)CCCCCCCCCCNC(=O)[C@@H]([C@H](C)O)n3cc(C)nn3)CC2)n1	i	.	i	.	i
OC(c1cccs1)(c1cccs1)C1C[N+]2(CF)CCC1CC2 (configuration not stated)	i	-8.4*	i	i	i
Cc1ccccc1CS(=O)(=O)Cc1ccc(C(=O)NC2CCCCC2)o1	i	i	i	i	i
CCOC(=O)C1=C(C)N=c2s/c(=C\c3ccc(O)c([N+](=O)[O-])c3)c(=O)n2C1c1ccccc1OC (configuration not stated)	i	i	i	i	-4.6*
CC(=O)Oc1cc(O)c2c(=O)c(OC(C)=O)c(-c3ccc(OC(C)=O)c(OC(C)=O)c3)oc2c1	8*	i	i	i	i
COc1ccccc1-n1cc(CN2CCN(CC(C)C)C(CCO)C2)cn1 (configuration not stated)	i	i	i	i	-5.8*
NC(=O)C1CCN(C2=C(NS(=O)(=O)c3ccc(Cl)cc3)C(=O)c3ccccc3C2=O)CC1	9.9*	i	i	i	i
COc1ccc(-c2nc(CN3CCC(C(=O)N4CCOCC4)CC3)c(C)o2)cc1C	i	i	i	i	i
O=C(C[n+]1cc(-c2ccc(F)cc2)n2c1CCC2)N1c2ccccc2Sc2ccccc21	i	-9.7*	i	i	i
